Measured values reported in ChEMBL document CHEMBL4834414 (J Med Chem, 2021).
Activity calls are given as the source filed them. The rule behind the calls is not given here.

What was measured:
[1] = target: T1, Microtubule-associated protein 1 light chain 3 alpha (Homo sapiens, UniProt Q9H492); assay: Displacement of sGFP-p62-LIR peptide from human N-terminal SNAP-fused LC3A by time-resolved FRET assay
In short: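 HTRF displacement: 10 nM N-terminal SNAP-LC3A labeled with terbium cryptate (donor) and 1 μM p62-LIR-sGFP (acceptor), with compound at varying concentrations in 1% DMSO. Buffer 25 mM HEPES pH 7.5, 150 mM KF, 10% glycerol, 0.1% CHAPS, 5 mM DTT. Incubated 2 h at RT; excitation 340 nm, emission read at 520 and 620 nm. IC50 with SD; Ki calculated.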

[2] = target: T1, Microtubule-associated protein 1 light chain 3 alpha; assay: Binding affinity to recombinant LC3A (unknown origin) assessed as shift of melting temperature by differential scanning fluorimetry
In short: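 LC3A at 30 μM in HTRF buffer with 0.1% CHAPS, 2.5× SYPRO orange, 300 μM inhibitor and 1% DMSO, with a no-protein background. Heated 25.0 to 79.8 °C at 1 °C/min; excitation 490 nm, emission 570 nm. Tm taken as the first-derivative maximum; ΔTm against DMSO control. Triplicates in three independent experiments.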

[3] = target: T1, Microtubule-associated protein 1 light chain 3 alpha; assay: Binding affinity to human LC3A expressed in Escherichia coli BL21-(DE3) by isothermal titration calorimetry
In short: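 His-tagged LC3A from E. coli BL21(DE3), TEV-cleaved and purified by IMAC, reverse IMAC and SEC into HTRF buffer (25 mM HEPES pH 7.5, 150 mM KF, 10% glycerol, 5 mM DTT), plus 0.1% CHAPS and 1% DMSO. ITC at 25 °C, stirring 75 rpm: 80 μM protein; inhibitor at 500 μM or 1 mM. Injection settings optimized per compound; dilution heats checked by blank titrations.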

[4] = target: T2, Microtubule-associated protein 1 light chain 3 beta (Homo sapiens, UniProt Q9GZQ8); assay: Displacement of sGFP-p62-LIR peptide from human N-terminal SNAP-fused LC3B by time-resolved FRET assay
[5] = target: Gamma-aminobutyric acid receptor-associated protein-like 2 (Homo sapiens) (UniProt P60520); assay: Binding affinity to human GABARAPL2 expressed in Escherichia coli T7 by single site binding model based isothermal titration calorimetry
Gamma-aminobutyric acid receptor-associated protein-like 2 (Homo sapiens), sequence (P60520 whole entry): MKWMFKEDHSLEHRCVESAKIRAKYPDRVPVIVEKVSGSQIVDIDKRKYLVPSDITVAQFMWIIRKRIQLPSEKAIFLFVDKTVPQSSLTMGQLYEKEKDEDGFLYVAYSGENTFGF
In short: (§1)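 Human Atg8-family proteins (LC3A, LC3C, GABARAP, GABARAPL1, GABARAPL2) expressed with a modified Ub tag, equilibrated in 50 mM Na2HPO4, 100 mM NaCl, 5% DMSO, pH 7.0; ligand prepared in the same buffer. ITC at 25 °C: 0.4 mM ligand titrated into 0.020 mM protein in 21 injections. Kd from a nonlinear least-squares fit to a single-site binding model.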

[6] = target: Gamma-aminobutyric acid receptor-associated protein-like 1 (Homo sapiens) (UniProt Q9H0R8); assay: Binding affinity to human GABARAPL1 expressed in Escherichia coli T7 by single site binding model based isothermal titration calorimetry; in short: as §1
Gamma-aminobutyric acid receptor-associated protein-like 1 (Homo sapiens), sequence (Q9H0R8 whole entry, looked up): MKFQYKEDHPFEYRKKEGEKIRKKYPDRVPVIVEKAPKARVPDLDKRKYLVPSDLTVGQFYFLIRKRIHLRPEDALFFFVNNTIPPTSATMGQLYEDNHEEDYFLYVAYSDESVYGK

[7] = target: Microtubule-associated protein 1 light chain 3 gamma (Homo sapiens) (UniProt Q9BXW4); assay: Binding affinity to human LC3C expressed in Escherichia coli BL21-(DE3) by single site binding model based isothermal titration calorimetry; in short: as §1
Microtubule-associated protein 1 light chain 3 gamma (Homo sapiens), sequence (Q9BXW4 whole entry): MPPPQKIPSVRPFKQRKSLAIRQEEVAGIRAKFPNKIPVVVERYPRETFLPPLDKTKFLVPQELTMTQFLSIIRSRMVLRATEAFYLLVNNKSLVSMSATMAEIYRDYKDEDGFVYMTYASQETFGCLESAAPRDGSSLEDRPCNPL

[8] = target: Gamma-aminobutyric acid receptor-associated protein (Homo sapiens) (UniProt O95166); assay: Binding affinity to human GABARAP expressed in Escherichia coli T7 by single site binding model based isothermal titration calorimetry; in short: as §1
Gamma-aminobutyric acid receptor-associated protein (Homo sapiens), sequence (O95166 whole entry): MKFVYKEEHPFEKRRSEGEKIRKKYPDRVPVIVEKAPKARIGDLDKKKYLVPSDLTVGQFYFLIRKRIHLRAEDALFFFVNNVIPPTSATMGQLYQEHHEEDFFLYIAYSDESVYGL

[9] = target: T1, Microtubule-associated protein 1 light chain 3 alpha; assay: Binding affinity to human LC3A expressed in Escherichia coli BL21-(DE3) by single site binding model based isothermal titration calorimetry; in short: as §1
[10] = target: T2, Microtubule-associated protein 1 light chain 3 beta; assay: Binding affinity to human LC3B expressed in Escherichia coli BL21-(DE3) by isothermal titration calorimetry
[11] = target: T2, Microtubule-associated protein 1 light chain 3 beta

Structure (SMILES)	Ki ([1]; read-out: Ki)	IC50 ([1]; read-out: IC50)	other results
CCCS(=O)(=O)Nc1cccc(C(=O)Nc2c(O)c3ccc(O)cc3oc2=O)c1	144 µM	–	–
CC(C)CCc1cccc(C(=O)Nc2c(O)c3ccc(NS(=O)(=O)c4ccccc4)cc3oc2=O)c1	17.6 µM	85.9 µM	–
CC(C)CCc1cccc(C(=O)Nc2c(O)c3ccc(-c4ccc(C(=O)O)cc4)cc3oc2=O)c1	18.9 µM	92.1 µM	–
CC(C)CS(=O)(=O)Nc1cccc(C(=O)Nc2c(O)c3ccc(O)cc3oc2=O)c1	53 µM	–	–
CCCc1cccc(C(=O)Nc2c(O)c3ccc(O)cc3oc2=O)c1	20 µM	–	–
CC(C)CCc1cccc(C(=O)Nc2c(O)c3ccc(-c4cccc5ccccc45)cc3oc2=O)c1	8.8 µM	42.8 µM	–
Cc1c(O)ccc2c(O)c(NC(=O)c3ccc(O)c(CCC(C)C)c3)c(=O)oc12	24.3 µM	119 µM	ΔTm [2]: 0.7 °C; Kd [3]: 14.2 µM
CC(C)Cc1cccc(C(=O)Nc2c(O)c3ccc(O)cc3oc2=O)c1	20 µM	–	–
CC(C)CCc1cccc(C(=O)Nc2c(O)c3ccc(NC(=O)CCCC(=O)O)cc3oc2=O)c1	46.9 µM	229 µM	–
CCCSc1cccc(C(=O)Nc2c(O)c3ccc(O)cc3oc2=O)c1	32 µM	–	–
Cc1ccc(S(=O)(=O)Nc2ccc3c(O)c(NC(=O)c4cccc(CCC(C)C)c4)c(=O)oc3c2)cc1	12.3 µM	59.9 µM	–
O=C(Nc1c(O)c2ccc(O)cc2oc1=O)c1cccc(Oc2ccccc2)c1	44 µM	–	–
CC(C)CCc1cccc(C(=O)Nc2c(O)c3ccc(NC(=O)CCC(=O)O)cc3oc2=O)c1	44.3 µM	217 µM	–
CC(C)CCc1cccc(C(=O)Nc2c(O)c3ccc(-c4ccccc4-c4ccccc4)cc3oc2=O)c1	105 µM	515 µM	IC50 [4]: Not Active; Ki [4]: Not Active
CCCCOc1cccc(C(=O)Nc2c(O)c3ccc(O)cc3oc2=O)c1	69 µM	–	–
O=C(Nc1c(O)c2ccc(O)cc2oc1=O)c1cccc(SCC2CC2)c1	13 µM	–	–
CC(C)Sc1cccc(C(=O)Nc2c(O)c3ccc(O)cc3oc2=O)c1	47 µM	–	–
O=C(Nc1c(O)c2ccc(O)cc2oc1=O)c1cccc(OCC2CC2)c1	137 µM	–	Ki [4]: Not Active
CC(C)CCc1cc(C(=O)Nc2c(O)c3ccc(O)cc3oc2=O)ccc1F	21.8 µM	107 µM	–
CCCC[C@H](NC(=O)OC(C)(C)C)C(=O)Nc1c(O)c2ccc(O)cc2oc1=O	137 µM	668 µM	Ki [4]: Not Active; IC50 ([4]; read-out: IC50): 668 µM

Structure (SMILES)	Ki ([1]; read-out: Ki)	IC50 ([1]; read-out: IC50)	other results
CCCCS(=O)(=O)Nc1cccc(C(=O)Nc2c(O)c3ccc(O)cc3oc2=O)c1	26 µM	–	–
CCCCCc1cccc(C(=O)Nc2c(O)c3ccc(O)cc3oc2=O)c1	12 µM	–	–
C=CCOc1cccc(C(=O)Nc2c(O)c3ccc(O)cc3oc2=O)c1	20 µM	–	–
CC(C)CCc1cc(C(=O)Nc2c(O)c3ccc(O)cc3oc2=O)ccc1O	26.2 µM	128 µM	ΔTm [2]: 0.8 °C; Kd [3]: 27.5 µM
CCCCSc1cccc(C(=O)Nc2c(O)c3ccc(O)cc3oc2=O)c1	18 µM	–	–
CC(C)CCc1cccc(C(=O)Nc2c(O)c3ccc(NS(=O)(=O)c4cccc5ccccc45)cc3oc2=O)c1	6.4 µM	31.2 µM	–
O=C(Nc1c(O)c2ccc(O)cc2oc1=O)c1cccc(CCc2ccccc2)c1	75 µM	–	–
CO[C@@H]1[C@@H](OC(N)=O)[C@@H](O)[C@H](Oc2ccc3c(O)c(NC(=O)c4ccc(O)c(CC=C(C)C)c4)c(=O)oc3c2C)OC1(C)C	–	–	Activity [5]: inactive; Activity [6]: inactive; Activity [7]: inactive; Activity [8]: inactive; Activity [9]: Active
CC(C)[C@H](NC(=O)OC(C)(C)C)C(=O)Nc1c(O)c2ccc(O)cc2oc1=O	–	–	IC50 [4]: Not Active; Ki [4]: Not Active; IC50 [1]: Not Active; Ki [1]: Not Active
COc1ccc(C(=O)Nc2c(O)c3ccc(O)cc3oc2=O)cc1CCC(C)C	13.2 µM	64.4 µM	–
CC(C)CCc1cccc(C(=O)Nc2c(O)c3ccc(-c4ccnn4Cc4ccccc4)cc3oc2=O)c1	167 µM	813 µM	IC50 [4]: Not Active; Ki [4]: Not Active
O=C(Nc1c(O)c2ccc(O)cc2oc1=O)c1cccc(CCC2CC2)c1	13 µM	–	–
CS(=O)(=O)Nc1cccc(C(=O)Nc2c(O)c3ccc(O)cc3oc2=O)c1	130 µM	–	–
CO[C@@H]1[C@@H](OC(N)=O)[C@@H](O)[C@H](Oc2ccc3c(O)c(NC(=O)c4ccc(O)c(CCC(C)C)c4)c(=O)oc3c2C)OC1(C)C	3.3 µM	16 µM	Kd [10]: 11.4 µM; IC50 ([4]; read-out: IC50): 72.3 µM; Ki ([4]; read-out: Ki): 8.1 µM; ΔTm [2]: 5.6 °C; Kd [3]: 2.8 µM; ΔTm [11]: 5.6 °C
O=C(Nc1c(O)c2ccc(O)cc2oc1=O)c1cccc(OCc2ccccc2)c1	44 µM	–	–
CC(C)CCc1cccc(C(=O)Nc2c(O)c3ccc(-c4cccc(C(=O)O)c4)cc3oc2=O)c1	7.2 µM	35.3 µM	–
CC(C)C[C@@H](NC(=O)OC(C)(C)C)C(=O)Nc1c(O)c2ccc(O)cc2oc1=O	–	–	IC50 [1]: Not Active; Ki [1]: Not Active
CC(C)CCc1cccc(C(=O)Nc2c(O)c3ccc(NS(=O)(=O)CCc4ccccc4)cc3oc2=O)c1	7.5 µM	36.7 µM	IC50 ([4]; read-out: IC50): 66.3 µM; Ki ([4]; read-out: Ki): 7.4 µM
CC(C)CCc1cccc(C(=O)Nc2c(O)c3ccc(NS(=O)(=O)CC(C)C)cc3oc2=O)c1	22.6 µM	110 µM	–
Cc1c(O)ccc2c(O)c(NC(=O)c3cccc(CCC(C)C)c3)c(=O)oc12	32.7 µM	160 µM	ΔTm [2]: 0 °C; Kd [3]: 15.7 µM

Structure (SMILES)	Ki ([1]; read-out: Ki)	IC50 ([1]; read-out: IC50)	other results
CC(C)Oc1cccc(C(=O)Nc2c(O)c3ccc(O)cc3oc2=O)c1	103 µM	–	–
CCOc1cccc(C(=O)Nc2c(O)c3ccc(O)cc3oc2=O)c1	129 µM	–	Ki [4]: Not Active
CC(C)CCc1cccc(C(=O)Nc2c(O)c3ccc(-c4ccnn4C)cc3oc2=O)c1	44.8 µM	219 µM	–
CCCOc1cccc(C(=O)Nc2c(O)c3ccc(O)cc3oc2=O)c1	143 µM	–	–
COc1cccc(C(=O)Nc2c(O)c3ccc(O)cc3oc2=O)c1	–	–	Ki [4]: Not Active; Ki [1]: Not Active
Cc1ccccc1S(=O)(=O)Nc1ccc2c(O)c(NC(=O)c3cccc(CCC(C)C)c3)c(=O)oc2c1	15.6 µM	76 µM	–
CC(C)CCc1cccc(C(=O)Nc2c(O)c3ccc(-c4coc5ccccc45)cc3oc2=O)c1	–	–	IC50 [4]: Not Active; Ki [4]: Not Active; IC50 [1]: Not Active; Ki [1]: Not Active
CC(C)(C)OC(=O)NCC(=O)Nc1c(O)c2ccc(O)cc2oc1=O	–	–	IC50 [4]: Not Active; Ki [4]: Not Active; IC50 [1]: Not Active; Ki [1]: Not Active
CCn1nccc1-c1ccc2c(O)c(NC(=O)c3cccc(CCC(C)C)c3)c(=O)oc2c1	38.9 µM	190 µM	–
CCCCc1cccc(C(=O)Nc2c(O)c3ccc(O)cc3oc2=O)c1	12 µM	–	–
CC(C)CCc1ccccc1C(=O)Nc1c(O)c2ccc(O)cc2oc1=O	44 µM	215 µM	–
CCSc1cccc(C(=O)Nc2c(O)c3ccc(O)cc3oc2=O)c1	42 µM	–	–
CC(C)CCc1cccc(C(=O)Nc2c(O)c3ccc(NS(=O)(=O)Cc4ccccc4)cc3oc2=O)c1	15 µM	73.1 µM	–
CC(C)S(=O)(=O)Nc1cccc(C(=O)Nc2c(O)c3ccc(O)cc3oc2=O)c1	39 µM	–	–
CC(C)CCc1cccc(C(=O)Nc2c(O)c3ccc(O)cc3oc2=O)c1	13.3 µM	64.8 µM	ΔTm [2]: 1.4 °C; Kd [3]: 17.2 µM
CC(C)CSc1cccc(C(=O)Nc2c(O)c3ccc(O)cc3oc2=O)c1	52 µM	–	–
CC(=O)Nc1ccc2c(O)c(NC(=O)c3cccc(CCC(C)C)c3)c(=O)oc2c1	24.6 µM	120 µM	–
CC[C@H](C)[C@H](NC(=O)OC(C)(C)C)C(=O)Nc1c(O)c2ccc(O)cc2oc1=O	–	–	IC50 [4]: Not Active; Ki [4]: Not Active; IC50 [1]: Not Active; Ki [1]: Not Active
